Shown are actives, neighbours in structure and some others; about 2.3% of the full set was active somewhere.
ABCB1 inh: blocks JC-1 efflux by human ABCB1 transporter; CCRF-Adr cells, flow cytometry; AID 1326; P08183; 190,000 tested, 0.067% active; inhibition, % at 6.6 µM; in the data active = inhibition above about 40%;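 note: 0% = vehicle and 100% = reference inhibitor; higher value means more JC-1 retained so stronger ABCB1 efflux block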
MEKK3 PB1 HTS: MEKK3-MEK5 PB1 interaction, increase or decrease | Q99759 | bead-based flow cytometry, Alexa488-MEK5 binding to MEKK3; actives lie on both sides; 0 = blocked by unlabeled MEK5, 100 = vehicle | binding response (% of control), % at 10 µM | 290,000 tested, 1.4% active;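 active = binding response more than 3 SD above or below the average of its plate-row segment, actives on both sides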;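 note: Alexa488 bead fluorescence after subtracting the streptavidin-only scavenger bead signal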
ABCG2 inh: blocks JC-1 efflux by human ABCG2 transporter. Q9UNQ0. IgMXP3 cells, flow cytometry. inhibition, % at 6.6 µM. 190,000 tested, 0.1% active. AID 1325;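 active = inhibition above 80%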;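 note: 0% = DMSO and 100% = nicardipine control wells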
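Test system: IgMXP3 (ABCG2) plus far-red-tagged CCRF-Adr (ABCB1) cells / Amount: 3 million cells/mL in well / Reagent: JC-1 transporter substrate / Timing: 10 min compound exposure, 25 °C / Signal: flow cytometry, 530 nm JC-1 signal / Read-out: percent efflux inhibition, scaled nicardipine 100% to DMSO 0% / Benchmarks: nicardipine as high control, DMSO as low control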
MEKK2mut PB1 HTS: signal of MEK5 binding to mutant human MEKK2 PB1 domain. percent response, % at 10 µM. bead flow cytometry, Alexa488-MEK5 binding to MEKK2 mutant. 290,000 tested, 0.35% active; in the data active = percent response above about 24%, passing the limit was not always enough
MEKK2 WT-MEK5: raises or lowers MEK5 binding to wildtype human MEKK2 PB1 domain | AID 1531 | Q9Y2U5 | binding response (% of control), % at 10 µM | 290,000 tested, 1.1% active | bead flow cytometry, Alexa488-MEK5 binding to MEKK2 WT; actives lie on both sides; in the data active = binding response below about 67% or above about 130%
MEKK2wt confirm: raises or lowers MEK5 binding to wildtype human MEKK2, retest | shares compounds with MEKK3 PB1 HTS | bead flow cytometry, Alexa488-MEK5 binding to MEKK2 WT; actives lie on both sides | binding response (% of control), % at 10 µM | 5,900 tested, 2.4% active; in the data active = binding response below about 16% or above about 210%; inactive = in between
MEKK2mut-MEK5: signal of MEK5 binding to mutant human MEKK2, retest. bead flow cytometry, Alexa488-MEK5 binding to MEKK2 mutant. shares compounds with MEKK3 PB1 HTS. 5,900 tested, 2% active. percent response, % at 10 µM; in the data active = percent response mostly above about 71%, no sharp cut-off; inactive = mostly below about 38%;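 note: higher means compound restores mutant binding toward wildtype level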
MEKK3 confirm: MEKK3-MEK5 PB1 inhibition, single concentration confirmation. shares compounds with MEKK3 PB1 HTS. bead flow cytometry, Alexa488-MEK5 binding to MEKK3; stronger effect = lower value. binding response (% of control), % at 10 µM. 5,900 tested, 1.8% active. AID 1894;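 active = binding response below 72% of control, or above a set upper limit, though filed actives all read lower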;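 note: 100% = DMSO only wells and 0% = binding blocked by excess unlabeled MEK5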
Numbers without * were called inactive; · = no result shown; [ ] = remark or other dose.

SMILES	ABCB1 inh	MEKK3 PB1 HTS	ABCG2 inh	MEKK2mut PB1 HTS	MEKK2 WT-MEK5	MEKK2wt confirm	MEKK2mut-MEK5	MEKK3 confirm
COC/C=C/C1=CC2=CC(=O)C(C)(OC(=O)c3cnc4ccccc4n3)C(=O)C2=CN1CCc1c[nH]c2ccccc12 (configuration not stated)	·	93	·	1	95	·	·	·
COc1ccc(C2C(C(=O)Nc3cc(C)on3)c3ccccc3C(=O)N2C)cc1OC (configuration not stated)	1	0.0*[inhibitor]	19	-15	0.0*[inhibitor]	104	-1	103
COc1cccc(CN2CCC(C(=O)Nc3ccc(-c4cccc(C)c4)cc3)CC2)c1O	·	98	·	22	133	·	·	·
O=C(NCCCn1ccnc1)/C(=C/c1ccco1)NC(=O)c1ccco1	·	66*[inhibitor]	·	-11	70	101	2	105
CCN(CC)c1c2c(c(C#N)c3nc4ccccc4n13)CCC2	0	69*[inhibitor]	0	1	105	103	6	103
COc1ccc(N2CC(C(=O)Nc3nnc(SCc4ccccn4)s3)CC2=O)cc1 (configuration not stated)	-1	133*	-7	-1	99	1.0*[inhibitor]	-29	2.0*
Cc1oc(-c2ccccc2)cc1C(=O)NCc1ccncc1	·	102	·	13	56*[inhibitor]	104	-4	99
CN(C)CCOC(=O)c1ccc2[nH]c3c(c2c1)CSCC3	·	108	·	39	194*	102	-4	104
C#CCN1C(=O)C(O)(CC(=O)c2cccc(OC)c2)c2ccccc21 (configuration not stated)	0	1.0*[inhibitor]	1	-18	1.0*[inhibitor]	108	6	103
CCOc1cccc2sc(N(CCN(C)C)C(=O)c3ccc4c(c3)OCCO4)nc12	·	105	·	10	117	·	·	·
CCOC(=O)Cc1csc(NC(=S)NC(=O)c2cccc([N+](=O)[O-])c2)n1	0	139*	1	1	108	106	4	103
CC(=O)Oc1ccc(/C=C2/SC(=S)N(Cc3ccccc3)C2=O)cc1	·	100	·	0	97	·	·	·
CCOC(=O)Cc1csc(NC(=O)c2c(O)c3ccccc3n(CC(C)C)c2=O)n1	·	73*[inhibitor]	·	-9	78	106	6	106
COc1ccc(-c2nc(C#N)c(N3CCOCC3)o2)cc1OC	1	77*[inhibitor]	4	-10	84	100	2	97
O=[N+]([O-])c1cccc(-c2nnc(-c3ccccc3F)o2)c1	·	102	·	3	103	·	·	·
O=C(NCc1ccccn1)C(=O)NCC1OCCCN1S(=O)(=O)c1cc(F)ccc1F (configuration not stated)	·	86	·	-1	89	·	·	·
Cn1c(=O)n(C)c2cc(NC(=O)COc3ccc(F)cc3)ccc21	·	102	·	2	102	·	·	·
O=S(=O)(c1ccc(F)cc1)N1CCN(c2ncccn2)CC1	·	134*	·	28	118	108	10	109
N#Cc1ccc(NC(=O)Nc2ccc(Oc3ccc(NC(=O)Nc4ccc(C#N)cc4)cc3)cc2)cc1	·	106	·	42	150*	141	16	101
COc1ccc(Cl)cc1NC(=O)C[n+]1cccc(C)c1	·	94	·	-2	101	·	·	·
O=C(Nc1ccccc1)c1ccc(NCc2cccnc2)c(S(=O)(=O)N2CCOCC2)c1	1	123*	9	7	129	100	-4	97
Nc1ccccc1C(=O)NCC1(c2ccccc2)CCCC1	·	105	·	7	107	·	·	·
O=C(O)c1cccc(S(=O)(=O)Nc2ccccc2C(=O)NCCc2ccccc2)c1	·	99	·	-3	98	·	·	·
CC12C=CC3(O1)C(C(=O)N(c1ccccc1)C3C(=O)NC1CCCC1)C2C(N)=O (configuration not stated)	0	20*[inhibitor]	-1	-3	29*[inhibitor]	102	2	102
NC1=NC[C@@H](Cc2ccc(O)cc2)N1CCc1cc(C(F)(F)F)cc(C(F)(F)F)c1	·	115	·	8	120	·	·	·

Screening results as filed in PubChem.
